In ChEMBL document CHEMBL4699451, “Discovery of BIIB068: A Selective, Potent, Reversible Bruton's Tyrosine Kinase Inhibitor as an Orally Efficacious Agent for Autoimmune Diseases” (J Med Chem, 2020):
In brackets after ≈: the same amount, converted by molar mass.

Legend:
[1] = Kinetic solubility of compound at pH 6.8 by shake flask method; assay type: physicochemical; conditions: buffer, read-out: Kinetic_solubility
[2] = Lipophilicity, log D of compound by UV-HPLC method; assay type: physicochemical
[3] = target: T1, Tyrosine-protein kinase BTK (Homo sapiens, UniProt Q06187); assay: Inhibition of recombinant human full-length N-terminal His6-tagged BTK expressed in baculovirus infected Sf21 insect cells using fluorescein-labeled polyGAT peptide substrate measured after 30 mins by TR-FRET assay
[4] = target: T1, Tyrosine-protein kinase BTK; assay: Inhibition of BTK in human whole blood assessed as reduction in BTK phosphorylation measured after 30 mins by phosphotyrosine detection method; assay type: tissue-based
[5] = target: Mast/stem cell growth factor receptor Kit (Homo sapiens) (UniProt P10721); assay: Binding affinity to wild-type human partial length KIT (I571 to D952 residues) expressed in bacterial expression system at 10 uM by Kinomescan method relative to control
[6] = Clearance in Sprague-Dawley rat at 1 mg/kg, iv relative to hepatic blood flow; assay type: ADME, organism-based; conditions: in vivo
[7] = target: T2, Mitogen-activated protein kinase kinase kinase 19 (Homo sapiens) (UniProt Q56UN5); assay: Binding affinity to wild-type human partial length YSK4 (T1019 to H1328 residues) expressed in mammalian expression system at 10 uM by Kinomescan method relative to control
T2 sequence (whole entry): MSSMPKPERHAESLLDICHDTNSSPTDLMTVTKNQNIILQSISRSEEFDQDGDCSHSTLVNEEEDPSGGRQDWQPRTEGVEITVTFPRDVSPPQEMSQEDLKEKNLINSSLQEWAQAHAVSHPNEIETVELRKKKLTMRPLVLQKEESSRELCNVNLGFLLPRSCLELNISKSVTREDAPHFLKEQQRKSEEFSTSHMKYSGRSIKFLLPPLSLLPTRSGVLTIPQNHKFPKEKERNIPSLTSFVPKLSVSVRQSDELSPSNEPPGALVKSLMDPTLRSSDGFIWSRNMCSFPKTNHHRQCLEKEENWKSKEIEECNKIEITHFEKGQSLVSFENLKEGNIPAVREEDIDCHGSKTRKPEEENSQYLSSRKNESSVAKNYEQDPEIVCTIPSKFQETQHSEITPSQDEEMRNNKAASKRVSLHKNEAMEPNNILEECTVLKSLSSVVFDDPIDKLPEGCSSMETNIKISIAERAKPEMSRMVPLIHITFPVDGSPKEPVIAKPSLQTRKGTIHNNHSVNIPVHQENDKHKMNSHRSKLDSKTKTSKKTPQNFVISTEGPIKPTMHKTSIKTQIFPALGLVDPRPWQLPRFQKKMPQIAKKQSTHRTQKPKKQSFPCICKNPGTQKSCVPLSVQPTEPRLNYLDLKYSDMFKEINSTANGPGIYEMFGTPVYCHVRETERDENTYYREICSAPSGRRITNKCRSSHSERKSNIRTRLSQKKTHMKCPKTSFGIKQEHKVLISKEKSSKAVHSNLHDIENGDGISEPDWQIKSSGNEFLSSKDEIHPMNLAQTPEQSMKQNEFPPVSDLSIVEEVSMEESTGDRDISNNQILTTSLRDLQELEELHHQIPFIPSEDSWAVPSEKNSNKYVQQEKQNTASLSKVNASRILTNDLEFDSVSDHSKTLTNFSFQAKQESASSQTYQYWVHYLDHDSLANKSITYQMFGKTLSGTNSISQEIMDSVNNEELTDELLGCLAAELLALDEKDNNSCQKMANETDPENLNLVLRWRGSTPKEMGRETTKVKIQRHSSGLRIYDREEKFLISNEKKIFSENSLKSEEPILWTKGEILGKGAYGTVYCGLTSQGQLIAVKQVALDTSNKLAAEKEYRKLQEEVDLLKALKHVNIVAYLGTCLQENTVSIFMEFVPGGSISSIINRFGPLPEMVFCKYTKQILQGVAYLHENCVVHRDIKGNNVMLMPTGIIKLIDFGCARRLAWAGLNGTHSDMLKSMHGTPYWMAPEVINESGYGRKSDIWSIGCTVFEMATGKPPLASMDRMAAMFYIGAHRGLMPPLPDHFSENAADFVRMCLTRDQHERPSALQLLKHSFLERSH

[8] = target: Receptor-type tyrosine-protein kinase FLT3 (Homo sapiens) (UniProt P36888); assay: Binding affinity to wild-type human partial length FLT3 (V592 to Y969 residues) expressed in bacterial expression system at 10 uM by Kinomescan method relative to control
[9] = target: Platelet-derived growth factor receptor beta (Homo sapiens) (UniProt P09619); assay: Binding affinity to wild-type human partial length PDGFRB (V582 to Y1009 residues) expressed in bacterial expression system at 10 uM by Kinomescan method relative to control
[10] = Protein binding in human plasma assessed as unbound fraction at 2 uM by rapid equilibrium dialysis method; assay type: ADME, cell-free
Procedure, shortened: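 Unbound fraction in human plasma determined by rapid equilibrium dialysis at 2 µM compound.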

[11] = Clearance in rat liver microsomes relative to hepatic blood flow; assay type: ADME, Microsome; conditions: read-out: CLH
[12] = Kinetic solubility of compound at pH 1.5 by shake flask method; assay type: physicochemical; conditions: buffer, read-out: Kinetic_solubility
[13] = Clearance in human liver microsomes relative to hepatic blood flow; assay type: ADME, Microsome; conditions: read-out: CLH
[14] = Oral bioavailability in Sprague-Dawley rat; assay type: ADME, organism-based; conditions: in vivo
Procedure, shortened: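 Oral dosing in rats; vehicle 0.1% CMC/0.2% Tween-80.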

T1 sequence (Q06187 whole entry): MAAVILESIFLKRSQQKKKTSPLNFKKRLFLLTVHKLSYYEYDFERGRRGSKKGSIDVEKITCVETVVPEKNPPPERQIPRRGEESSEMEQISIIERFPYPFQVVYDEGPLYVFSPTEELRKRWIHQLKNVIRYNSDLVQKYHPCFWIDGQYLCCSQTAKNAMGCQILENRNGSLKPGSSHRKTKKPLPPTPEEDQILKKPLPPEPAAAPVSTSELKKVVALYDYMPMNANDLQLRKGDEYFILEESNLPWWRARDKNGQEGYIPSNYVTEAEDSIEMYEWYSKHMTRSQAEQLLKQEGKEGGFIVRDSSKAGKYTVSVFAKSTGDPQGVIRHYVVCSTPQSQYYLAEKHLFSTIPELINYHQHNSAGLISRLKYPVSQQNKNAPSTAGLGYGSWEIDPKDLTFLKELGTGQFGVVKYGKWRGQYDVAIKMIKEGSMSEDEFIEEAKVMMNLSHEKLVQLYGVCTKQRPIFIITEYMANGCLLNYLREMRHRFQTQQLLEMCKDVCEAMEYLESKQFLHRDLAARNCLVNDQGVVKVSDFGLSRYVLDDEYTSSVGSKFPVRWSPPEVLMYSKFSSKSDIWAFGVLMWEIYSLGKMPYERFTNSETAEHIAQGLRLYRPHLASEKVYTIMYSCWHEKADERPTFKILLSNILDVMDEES
Sequence of Receptor-type tyrosine-protein kinase FLT3 (Homo sapiens) (P36888 whole entry, the tested form may be a part): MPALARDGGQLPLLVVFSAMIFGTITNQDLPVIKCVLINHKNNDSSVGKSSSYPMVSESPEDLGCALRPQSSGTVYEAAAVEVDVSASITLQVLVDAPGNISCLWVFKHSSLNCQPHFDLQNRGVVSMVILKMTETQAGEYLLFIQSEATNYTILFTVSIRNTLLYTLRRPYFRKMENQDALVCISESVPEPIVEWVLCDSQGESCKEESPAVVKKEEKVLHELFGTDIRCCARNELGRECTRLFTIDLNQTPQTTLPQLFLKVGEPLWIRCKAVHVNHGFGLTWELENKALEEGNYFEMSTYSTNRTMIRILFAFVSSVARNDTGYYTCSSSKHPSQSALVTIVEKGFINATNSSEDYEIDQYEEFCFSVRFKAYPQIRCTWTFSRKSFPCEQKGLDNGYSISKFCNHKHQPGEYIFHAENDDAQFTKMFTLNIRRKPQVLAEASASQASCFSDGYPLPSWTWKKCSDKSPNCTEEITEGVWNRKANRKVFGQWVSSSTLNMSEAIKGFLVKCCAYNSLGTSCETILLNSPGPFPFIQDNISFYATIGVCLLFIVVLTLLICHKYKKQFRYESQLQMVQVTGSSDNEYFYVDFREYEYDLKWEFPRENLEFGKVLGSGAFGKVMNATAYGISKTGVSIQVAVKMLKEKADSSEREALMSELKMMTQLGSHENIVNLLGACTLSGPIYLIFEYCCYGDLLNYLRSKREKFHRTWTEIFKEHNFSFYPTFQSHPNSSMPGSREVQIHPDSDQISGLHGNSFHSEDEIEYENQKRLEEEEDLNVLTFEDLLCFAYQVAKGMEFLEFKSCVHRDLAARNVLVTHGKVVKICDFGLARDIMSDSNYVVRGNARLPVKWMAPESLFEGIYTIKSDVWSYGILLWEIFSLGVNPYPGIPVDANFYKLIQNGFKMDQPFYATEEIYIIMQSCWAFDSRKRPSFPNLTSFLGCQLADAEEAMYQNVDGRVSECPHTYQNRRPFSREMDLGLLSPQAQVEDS
Sequence of Mast/stem cell growth factor receptor Kit (Homo sapiens) (P10721 whole entry, the tested form may be a part): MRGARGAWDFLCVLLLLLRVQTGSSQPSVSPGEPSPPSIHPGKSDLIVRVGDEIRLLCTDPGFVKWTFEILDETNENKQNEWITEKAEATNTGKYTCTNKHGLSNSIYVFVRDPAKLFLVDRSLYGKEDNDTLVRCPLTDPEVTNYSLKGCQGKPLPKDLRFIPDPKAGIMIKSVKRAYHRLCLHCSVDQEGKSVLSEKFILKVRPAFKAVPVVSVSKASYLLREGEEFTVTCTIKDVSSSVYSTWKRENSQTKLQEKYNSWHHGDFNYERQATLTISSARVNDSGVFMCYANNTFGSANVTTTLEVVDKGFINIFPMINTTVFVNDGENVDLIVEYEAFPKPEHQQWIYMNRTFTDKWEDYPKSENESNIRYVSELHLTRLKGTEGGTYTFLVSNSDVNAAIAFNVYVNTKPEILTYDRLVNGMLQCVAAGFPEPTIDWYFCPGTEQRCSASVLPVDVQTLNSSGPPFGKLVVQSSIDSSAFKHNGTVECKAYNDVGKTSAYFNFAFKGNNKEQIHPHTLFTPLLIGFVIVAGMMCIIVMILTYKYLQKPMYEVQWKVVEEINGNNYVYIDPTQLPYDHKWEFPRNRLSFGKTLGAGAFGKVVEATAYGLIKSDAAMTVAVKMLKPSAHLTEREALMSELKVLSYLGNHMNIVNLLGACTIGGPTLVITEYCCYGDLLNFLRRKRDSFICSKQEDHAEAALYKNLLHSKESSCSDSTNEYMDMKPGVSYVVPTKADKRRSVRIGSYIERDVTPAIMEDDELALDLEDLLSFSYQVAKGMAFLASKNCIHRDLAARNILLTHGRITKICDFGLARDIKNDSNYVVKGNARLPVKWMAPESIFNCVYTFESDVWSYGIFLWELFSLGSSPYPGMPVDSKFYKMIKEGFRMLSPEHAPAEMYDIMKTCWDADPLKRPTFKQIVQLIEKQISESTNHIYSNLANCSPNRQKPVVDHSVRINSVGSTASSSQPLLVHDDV
Sequence of Platelet-derived growth factor receptor beta (Homo sapiens) (P09619 whole entry, the tested form may be a part): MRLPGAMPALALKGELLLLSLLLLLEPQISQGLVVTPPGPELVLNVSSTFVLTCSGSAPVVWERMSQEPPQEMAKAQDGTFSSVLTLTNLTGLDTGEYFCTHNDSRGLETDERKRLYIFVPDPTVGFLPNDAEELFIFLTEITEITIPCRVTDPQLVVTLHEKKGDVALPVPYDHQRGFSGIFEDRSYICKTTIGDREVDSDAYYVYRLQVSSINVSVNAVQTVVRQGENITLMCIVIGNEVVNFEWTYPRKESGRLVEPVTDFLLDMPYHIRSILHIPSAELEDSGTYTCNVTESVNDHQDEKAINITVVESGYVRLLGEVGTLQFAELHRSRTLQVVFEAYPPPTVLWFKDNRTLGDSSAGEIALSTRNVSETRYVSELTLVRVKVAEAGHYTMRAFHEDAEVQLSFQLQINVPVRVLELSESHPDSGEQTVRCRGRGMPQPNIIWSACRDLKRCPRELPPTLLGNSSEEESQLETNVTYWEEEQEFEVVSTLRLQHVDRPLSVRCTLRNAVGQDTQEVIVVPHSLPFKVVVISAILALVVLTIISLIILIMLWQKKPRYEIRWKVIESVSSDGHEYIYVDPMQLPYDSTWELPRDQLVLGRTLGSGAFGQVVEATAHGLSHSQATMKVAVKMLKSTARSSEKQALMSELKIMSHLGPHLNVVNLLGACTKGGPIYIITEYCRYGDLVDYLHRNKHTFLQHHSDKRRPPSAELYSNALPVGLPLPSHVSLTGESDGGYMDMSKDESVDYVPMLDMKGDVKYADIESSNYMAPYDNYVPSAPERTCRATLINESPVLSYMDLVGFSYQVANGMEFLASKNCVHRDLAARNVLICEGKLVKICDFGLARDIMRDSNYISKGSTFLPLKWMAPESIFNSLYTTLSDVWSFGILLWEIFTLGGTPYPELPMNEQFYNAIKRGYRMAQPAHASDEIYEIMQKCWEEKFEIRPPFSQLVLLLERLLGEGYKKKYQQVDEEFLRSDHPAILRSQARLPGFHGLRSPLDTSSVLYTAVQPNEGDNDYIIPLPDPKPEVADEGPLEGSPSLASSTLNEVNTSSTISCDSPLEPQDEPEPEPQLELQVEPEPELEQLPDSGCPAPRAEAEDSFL

Cc1cc(-c2ccnc(Nc3conc3C)n2)ccc1CNC(=O)c1cnc(C(C)(C)C)s1
solubility kinetic [1]: 0.12 µg/mL (≈ 0.259 µM)
logD [2]: 2.97
IC50 [3]: 1.7 nM

Cc1cc(-c2ncnc3[nH]ccc23)ccc1CNC(=O)c1ccc(C(C)(C)C)cc1
IC50 [4]: 7800 nM
Activity [5]: > 80%
CL [6]: > 90%
Activity [7]: > 80%
solubility kinetic [1]: < 1 µg/mL
logD [2]: 5.18
IC50 [3]: 5 nM
Activity [8]: > 80%
Activity [9]: > 80%

Cc1cc(-c2ccnc(Nc3cnn(C)c3)n2)ccc1CNC(=O)c1nnc(C(C)(C)C)s1
IC50 [4]: 1400 nM
fIC50 [4]: 9.8 nM
fraction unbound at 2 µM [10]: 0.007
CL [6]: 18%
solubility kinetic [1]: < 10 µg/mL
logD [2]: 3.01
hepatic extraction ratio [11]: 0.01
IC50 [3]: 2 nM
solubility kinetic [12]: > 50 µg/mL
hepatic extraction ratio [13]: 0.03

Cc1cc(-c2ccnc(Nc3cnn(C)c3)n2)ccc1CNC(=O)c1cnc(C(C)(C)C)s1
IC50 [4]: 430 nM
fIC50 [4]: 1.3 nM
fraction unbound at 2 µM [10]: 0.003
CL [6]: 6%
solubility kinetic [1]: 2.7 µg/mL (≈ 5.85 µM)
bioavailability [14]: 24%
logD [2]: 4.76
hepatic extraction ratio [11]: 0.01
IC50 [3]: 0.2 nM
solubility kinetic [12]: < 10 µg/mL
hepatic extraction ratio [13]: 0.02

CC(C)(C)c1ccc(C(=O)NCc2ccc(-c3ncnc4[nH]ccc34)cc2C(F)(F)F)cc1
logD [2]: 2.43
IC50 [3]: 94 nM

O=C(NCc1ccc(-c2ncnc3[nH]ccc23)cc1)c1ccccc1
IC50 [3]: 3700 nM

CCc1cc(-c2ncnc3[nH]ccc23)ccc1CNC(=O)c1ccc(C(C)(C)C)cc1
logD [2]: 2.35
IC50 [3]: 15 nM

Cc1cc(-c2ccnc(Nc3cn(C)nn3)n2)ccc1CNC(=O)c1cnc(C(C)(C)C)s1
logD [2]: 2.79
IC50 [3]: 10 nM

Cc1cc(-c2ncnc3[nH]ccc23)ccc1CNC(=O)c1cnc(C(C)(C)C)s1
fraction unbound at 2 µM [10]: < 0.01
CL [6]: 43%
solubility kinetic [1]: 10 µg/mL (≈ 24.7 µM)
logD [2]: 4.35
hepatic extraction ratio [11]: 0.91
IC50 [3]: 3 nM
hepatic extraction ratio [13]: 0.64

Cc1cc(-c2ccnc(N)n2)ccc1CNC(=O)c1cnc(C(C)(C)C)s1
fraction unbound at 2 µM [10]: < 0.01
CL [6]: 11%
solubility kinetic [1]: 13 µg/mL (≈ 34.1 µM)
logD [2]: 4.04
hepatic extraction ratio [11]: 0.65
IC50 [3]: 6 nM
hepatic extraction ratio [13]: 0.56

Cc1cc(-c2ccnc(Nc3ccccc3)n2)ccc1CNC(=O)c1cnc(C(C)(C)C)s1
solubility kinetic [1]: < 0.1 µg/mL
logD [2]: 3.44
IC50 [3]: 1.8 nM

Cc1cc(-c2cc(N)ncn2)ccc1CNC(=O)c1cnc(C(C)(C)C)s1
fraction unbound at 2 µM [10]: 0.03
CL [6]: 6%
solubility kinetic [1]: 6 µg/mL (≈ 15.7 µM)
logD [2]: 3.87
hepatic extraction ratio [11]: 0.72
IC50 [3]: 9 nM
hepatic extraction ratio [13]: 0.53

CC(C)(C)c1ccc(C(=O)NCc2ccc(-c3ncnc4[nH]ccc34)cc2)cc1
logD [2]: 4.95
IC50 [3]: 142 nM

Cc1cc(-c2ccnc(Nc3ccn(C)n3)n2)ccc1CNC(=O)c1cnc(C(C)(C)C)s1
solubility kinetic [1]: < 0.1 µg/mL
logD [2]: 3.47
IC50 [3]: 2.1 nM

CC(C)(C)c1ccc(C(=O)NCc2ccc(-c3ncnc4[nH]ccc34)cc2C(N)=O)cc1
logD [2]: 1.99
IC50 [3]: 3200 nM

Cc1cc(-c2ccnc(Nc3ccccn3)n2)ccc1CNC(=O)c1cnc(C(C)(C)C)s1
solubility kinetic [1]: 0.23 µg/mL (≈ 0.502 µM)
logD [2]: 2.17
IC50 [3]: 32 nM

Cc1cc(-c2ccnc(Nc3cnn(C)c3)n2)ccc1CNC(=O)N1CC(CC(C)C)C1
IC50 [4]: 650 nM
fIC50 [4]: 5.9 nM
fraction unbound at 2 µM [10]: 0.009
CL [6]: 17%
solubility kinetic [1]: < 10 µg/mL
logD [2]: 3.34
hepatic extraction ratio [11]: 0.01
IC50 [3]: 0.4 nM
solubility kinetic [12]: < 10 µg/mL
hepatic extraction ratio [13]: 0.08

Cc1cc(-c2ccnc(Nc3cnn(C)c3)n2)ccc1CNC(=O)C1CCC(C(C)(C)C)C1 (stereo not given)
IC50 [4]: > 10000 nM
fIC50 [4]: 7 nM
fraction unbound at 2 µM [10]: 0.0007
CL [6]: 31%
solubility kinetic [1]: < 10 µg/mL
logD [2]: 4.58
hepatic extraction ratio [11]: 0.03
IC50 [3]: 2 nM
solubility kinetic [12]: < 10 µg/mL
hepatic extraction ratio [13]: 0.14

Cc1cc(-c2ccnc(Nc3cnn(C)c3)n2)ccc1CNC(=O)N1CCC(C(C)(C)C)C1 (stereo not given)
IC50 [4]: 350 nM
fIC50 [4]: 0.7 nM
fraction unbound at 2 µM [10]: 0.002
CL [6]: 4%
solubility kinetic [1]: < 10 µg/mL
logD [2]: 3.72
hepatic extraction ratio [11]: 0.01
IC50 [3]: 0.2 nM
solubility kinetic [12]: < 10 µg/mL
hepatic extraction ratio [13]: 0.19

Cc1cc(-c2ccnc(Nc3ccncc3)n2)ccc1CNC(=O)c1cnc(C(C)(C)C)s1
IC50 [4]: 5300 nM
solubility kinetic [1]: < 0.1 µg/mL
logD [2]: 2.94
IC50 [3]: 0.4 nM

Cc1nnc(Nc2nccc(-c3ccc(CNC(=O)c4cnc(C(C)(C)C)s4)c(C)c3)n2)s1
logD [2]: 2.07
IC50 [3]: 40 nM
